From ChEMBL document CHEMBL5661985, “In silico design of novel probes for the atypical opioid receptor MRGPRX2” (Nat Chem Biol, 2017) come the findings set out here.

In assay [1] the target is T1, Mas-related G-protein coupled receptor member X2 (Homo sapiens, UniProt Q96LB1).
T1 sequence (Q96LB1 whole entry): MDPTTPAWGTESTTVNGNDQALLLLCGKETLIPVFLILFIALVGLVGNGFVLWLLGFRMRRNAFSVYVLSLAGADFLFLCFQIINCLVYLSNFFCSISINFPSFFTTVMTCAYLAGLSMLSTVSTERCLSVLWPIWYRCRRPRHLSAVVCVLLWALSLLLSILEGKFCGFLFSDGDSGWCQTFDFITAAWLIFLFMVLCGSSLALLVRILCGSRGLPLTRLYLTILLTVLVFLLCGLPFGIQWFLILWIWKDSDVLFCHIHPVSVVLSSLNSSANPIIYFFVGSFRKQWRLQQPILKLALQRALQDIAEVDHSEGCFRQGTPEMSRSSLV
Nature of the assay: Agonist activity at N-terminal Flag-tagged human MRGPRX2 receptor expressed in tetracycline-induced FLP-IN/T-REX 293 cells assessed as increase in intracellular calcium release by FLIPR assay. The format is functional, cell-based. A general note: Calcium assays in cells follow changes in intracellular calcium, usually with a dye or a luminescent sensor.

Assay [2] deals with T2, Mas-related G-protein coupled receptor member X2 (Homo sapiens) (UniProt Q96LB1).
T2 sequence (whole entry): T1 sequence (Q96LB1 whole entry)
Nature of the assay: Agonist activity at MRGPRX2 receptor in human LAD2 cells assessed as increase in degranulation at 10 uM incubated for 30 mins in presence of IgE by beta-hexosaminidase assay relative to control. The following applies: filed as agonist. The format is functional, cell-based. In short, it runs like this: (§1)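 β-Hexosaminidase release: LAD2 cells in fresh medium 18 h, washed in Tyrode's buffer pH 7.4, 10,000 cells/well; drug (single concentration or 8-point curve) added in triplicate, 30 min 37°C; supernatant and Triton X-100 lysate each reacted with NAG in citrate pH 4.5 for 90 min 37°C, stopped with carbonate pH 10, A405; % release = released/total ×100, minus vehicle.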

Assay [3] addresses T2, Mas-related G-protein coupled receptor member X2 (Homo sapiens). Nature of the assay: Agonist activity at MRGPRX2 receptor in human LAD2 cells transfected with MRGPRX2 siRNA assessed as increase in degranulation incubated for 30 mins by beta-hexosaminidase assay. It is filed as functional, cell-based. The method, boiled down:
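LAD2 cells (1.2 million/well) transfected with 25 nM MRGPRX2 siRNA pool or non-targeting pool, 72 h; 200,000 cells taken for β-hexosaminidase assay with EC80 concentration of agonist, 30 min 37°C; knockdown checked by qRT-PCR on 1 million cells; fold change % degranulation versus DMSO; two-way ANOVA with Sidak test.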

The target is the same in assay [4]. Nature of the assay: Agonist activity at MRGPRX2 receptor in human LAD2 cells assessed as increase in degranulation incubated for 30 mins by beta-hexosaminidase assay. The following applies: filed as agonist. The format is functional, cell-based. In short, it runs like this: as §1
For the next assay, the target named is Mu-type opioid receptor (Homo sapiens, UniProt P35372). Nature of the assay: Displacement of [3H]-DAMGO from MOR (unknown origin).
Mu-type opioid receptor, sequence (P35372 whole entry): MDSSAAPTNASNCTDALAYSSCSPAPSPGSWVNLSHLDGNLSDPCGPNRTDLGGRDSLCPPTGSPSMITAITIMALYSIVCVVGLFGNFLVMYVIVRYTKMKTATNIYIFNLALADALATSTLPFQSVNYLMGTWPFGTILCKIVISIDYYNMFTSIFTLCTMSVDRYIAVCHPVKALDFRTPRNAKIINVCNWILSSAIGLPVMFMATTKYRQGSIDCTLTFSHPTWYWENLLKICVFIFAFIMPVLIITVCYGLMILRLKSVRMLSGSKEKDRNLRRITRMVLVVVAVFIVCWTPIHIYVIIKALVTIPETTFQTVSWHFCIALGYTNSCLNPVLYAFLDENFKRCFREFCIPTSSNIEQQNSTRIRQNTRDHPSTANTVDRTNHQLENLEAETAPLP
For assay [5], the target named is T2, Mas-related G-protein coupled receptor member X2 (Homo sapiens). Nature of the assay: Agonist activity at N-terminal Flag-tagged human MRGPRX2 receptor expressed in HEK-T cells assessed as increase in intracellular calcium release by FLIPR assay. It is filed as functional, cell-based. Particulars: HEK-T cell. In short, it runs like this: (§2)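 FLIPR calcium: FLP-IN/T-REX HEK-293-T stable line with N-terminal FLAG codon-optimized receptor, induced 24 h with 1 μg/mL tetracycline in 1% dialyzed FBS (uninduced cells as control); FLIPR calcium dye plus 2.5 mM probenecid 1 h 37°C; 10 s baseline, then drug in HBSS/20 mM HEPES/probenecid pH 7.4, 16-point curve 10 μM to 0.003 nM; fluorescence 120 s; fold over basal, n=3 triplicate.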

Assay [6] has the same target. The assay can be described thus: Agonist activity at N-terminal Flag-tagged human MRGPRX2 receptor expressed in tetracycline-induced HEK-T cells assessed as increase in intracellular calcium release by FLIPR assay. The format is functional, cell-based. The following applies: HEK-T cell, filed as agonist. In short, it runs like this: as §2
The target is the same in assay [7]. Nature of the assay: Agonist activity at MRGPRX2 receptor in human LAD2 cells assessed as increase in degranulation incubated for 30 mins in presence of naloxone by beta-hexosaminidase assay. The format is functional, cell-based. In short, it runs like this: as §1
Assay [8] concerns the target Delta-type opioid receptor (Homo sapiens, UniProt P41143). Nature of the assay: Displacement of [3H]-Naltrindole from DOR (unknown origin).
The target in assay [9] is T1, Mas-related G-protein coupled receptor member X2. The assay can be described thus: Agonist activity at MRGPRX2 (unknown origin) expressed in HTLA cells assessed as induction of beta-arrestin 2 recruitment incubated for 18 to 24 hrs by PRESTO-Tango assay. It is filed as functional, cell-based.
For assay [10], the target named is Kappa-type opioid receptor (Homo sapiens, UniProt P41145). The assay can be described thus: Displacement of [3H]-Diprenorphine from KOR (unknown origin). Background: Loss of bound radioactivity is the signal in a displacement assay; it reports binding, not function.
Kappa-type opioid receptor, sequence (P41145 whole entry): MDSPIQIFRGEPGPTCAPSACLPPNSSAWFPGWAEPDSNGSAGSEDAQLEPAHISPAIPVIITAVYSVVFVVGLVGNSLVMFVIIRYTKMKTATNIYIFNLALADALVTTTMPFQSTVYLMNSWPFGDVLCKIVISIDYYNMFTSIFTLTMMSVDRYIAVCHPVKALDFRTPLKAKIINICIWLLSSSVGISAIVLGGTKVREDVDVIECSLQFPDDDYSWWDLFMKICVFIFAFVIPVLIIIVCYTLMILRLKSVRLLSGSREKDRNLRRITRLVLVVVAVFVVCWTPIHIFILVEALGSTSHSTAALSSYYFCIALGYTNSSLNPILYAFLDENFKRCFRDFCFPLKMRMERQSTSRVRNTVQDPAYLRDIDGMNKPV
For assay [11], the target named is T2, Mas-related G-protein coupled receptor member X2 (Homo sapiens). Nature of the assay: Agonist activity at MRGPRX2 receptor in human LAD2 cells assessed as increase in intracellular calcium release by FLIPR assay. It is filed as functional, cell-based. Particulars: filed as agonist. In short, it runs like this:
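LAD2 human mast cells seeded 50,000/well in Tyrode's buffer with calcium dye, 1 h before drug; 10 s baseline, drug added, fluorescence followed 120 s; expressed as fold calcium release over baseline; n=3 in triplicate.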

For assay [12] the target is unchanged. Nature of the assay: Agonist activity at MRGPRX2 receptor in human LAD2 cells assessed as increase in degranulation at 10 uM incubated for 30 mins by beta-hexosaminidase assay relative to control. The format is functional, cell-based. The following applies: filed as agonist. The method, boiled down: as §1
Assay [13] addresses Proteinase-activated receptor 2 (Homo sapiens) (UniProt P55085). The assay can be described thus: Agonist activity at F2R-L1 receptor (unknown origin). In short, it runs like this: (§3)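 PRESTO-Tango β-arrestin2 recruitment; HTLA cells (HEK-T stably expressing β-arrestin2-TEV and tTA-dependent luciferase) transfected by calcium phosphate with receptor-Tango construct, replated next day at 20,000 cells/well; compounds in HBSS/20 mM HEPES/0.3% BSA pH 7.4, 18–24 h; Bright-Glo luminescence after 15 min RT, read as RLU; ≥2-fold over basal scored active.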

Assay [14] deals with Pituitary adenylate cyclase-activating polypeptide type I receptor (Homo sapiens) (UniProt P41586). Nature of the assay: Agonist activity at ADCYAP1 receptor (unknown origin). The method, boiled down:
as §3

Assay [15] deals with 5-hydroxytryptamine receptor 1A (Homo sapiens) (UniProt P08908). Nature of the assay: Agonist activity at HTR1A receptor (unknown origin). The format is functional. The method, boiled down:
as §3

In assay [16] the target is Beta-1 adrenergic receptor (Homo sapiens) (UniProt P08588). The assay can be described thus: Agonist activity at ADRB1 receptor (unknown origin). It is filed as functional. The method, boiled down:
as §3

In assay [17] the target is Alpha-1A adrenergic receptor (Homo sapiens) (UniProt P35348). Nature of the assay: Agonist activity at ADRA1A receptor (unknown origin). The format is functional. The method, boiled down:
as §3

In assay [18] the target is D(4) dopamine receptor (Homo sapiens) (UniProt P21917). The assay can be described thus: Agonist activity at DRD4 receptor (unknown origin). It is filed as functional. The method, boiled down:
as §3

Assay [19] addresses Lutropin-choriogonadotropic hormone receptor (Homo sapiens) (UniProt P22888). Nature of the assay: Agonist activity at LHCGR (unknown origin). The format is functional. The method, boiled down: as §3
Assay [20] concerns the target Glucagon-like peptide 1 receptor (Homo sapiens) (UniProt P43220). The assay can be described thus: Agonist activity at GLP1R (unknown origin). The format is functional. The method, boiled down:
as §3

The target of assay [21] is Muscarinic acetylcholine receptor M2 (Homo sapiens) (UniProt P08172). The assay can be described thus: Agonist activity at CHRM2 receptor (unknown origin). The format is functional. In short, it runs like this: as §3
In assay [22] the target is Type-1 angiotensin II receptor (Homo sapiens) (UniProt P30556). The assay can be described thus: Agonist activity at AGTR1 receptor (unknown origin). It is filed as functional. In short, it runs like this:
as §3

The target in assay [23] is Gastrin-releasing peptide receptor (Homo sapiens) (UniProt P30550). Nature of the assay: Agonist activity at GRPR (unknown origin). The format is functional. The method, boiled down: as §3
The target of assay [24] is Melanin-concentrating hormone receptor 2 (Homo sapiens) (UniProt Q969V1). The assay can be described thus: Agonist activity at MCHR2 receptor (unknown orgini). It is filed as functional. In short, it runs like this:
as §3

In assay [25] the target is Alpha-1D adrenergic receptor (Homo sapiens) (UniProt P25100). The assay can be described thus: Agonist activity at ADRA1D receptor (unknown origin). The format is functional. The method, boiled down: as §3
Alpha-1D adrenergic receptor (Homo sapiens), sequence (P25100 whole entry): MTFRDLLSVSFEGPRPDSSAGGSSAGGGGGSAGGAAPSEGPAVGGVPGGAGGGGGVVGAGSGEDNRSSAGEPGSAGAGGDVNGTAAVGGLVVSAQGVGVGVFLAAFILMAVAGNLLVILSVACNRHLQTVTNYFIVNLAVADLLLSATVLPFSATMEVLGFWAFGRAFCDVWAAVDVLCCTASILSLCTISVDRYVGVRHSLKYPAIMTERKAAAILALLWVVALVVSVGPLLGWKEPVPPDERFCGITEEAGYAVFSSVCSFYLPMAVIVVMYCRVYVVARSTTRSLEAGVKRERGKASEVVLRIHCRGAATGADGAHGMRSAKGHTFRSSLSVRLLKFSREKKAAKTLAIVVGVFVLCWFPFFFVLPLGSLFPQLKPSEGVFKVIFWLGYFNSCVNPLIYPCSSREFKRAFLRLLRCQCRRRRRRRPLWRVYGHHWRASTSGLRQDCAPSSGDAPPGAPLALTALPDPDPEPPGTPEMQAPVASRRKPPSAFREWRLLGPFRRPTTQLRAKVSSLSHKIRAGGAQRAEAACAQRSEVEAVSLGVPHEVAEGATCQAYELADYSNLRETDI
In assay [26] the target is T2, Mas-related G-protein coupled receptor member X2 (Homo sapiens). The assay can be described thus: Agonist activity at N-terminal Flag-tagged human MRGPRX2 receptor expressed in tetracycline-induced FLP-IN/T-REX 293 cells assessed as increase in intracellular calcium release <100 uM by FLIPR assay. The format is functional, cell-based. The following applies: filed as agonist. The method, boiled down: as §2

Assay [27] addresses Glucose-dependent insulinotropic receptor (Homo sapiens) (UniProt Q8TDV5). Nature of the assay: Agonist activity at GPR119 receptor (unknown origin). It is filed as functional. The method, boiled down: as §3
Assay [28] has as its target T2, Mas-related G-protein coupled receptor member X2 (Homo sapiens). The assay can be described thus: Agonist activity at MRGPRX2 (unknown origin) expressed in HTLA cells assessed as induction of beta-arrestin 2 recruitment <100 uM incubated for 18 to 24 hrs by PRESTO-Tango assay. The format is functional, cell-based. The following applies: filed as agonist, time 18-24 hrs. In short, it runs like this:
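β-arrestin2 recruitment by PRESTO-Tango: HTLA cells transiently transfected (calcium phosphate) with codon-optimized MRGPRX2-Tango (WT or point mutant) or MRGPRB2-Tango, plated next day 20,000 cells/well on poly-L-lysine; drug in HBSS/20 mM HEPES/0.3% BSA pH 7.4 for 18–24 h; Bright-Glo luminescence (RLU); curves n=3 in triplicate, mutants n=4 in triplicate.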
Background: Activated receptors often draw arrestin, which recruitment assays turn into a signal.

Assay [29] addresses Cannabinoid receptor 2 (Homo sapiens) (UniProt P34972). Nature of the assay: Agonist activity at CNR2 receptor (unknown origin). It is filed as functional. In short, it runs like this: as §3
Assay [30] has as its target Prosaposin receptor GPR37 (Homo sapiens) (UniProt O15354). The assay can be described thus: Agonist activity at GPR37 receptor (unknown origin). It is filed as functional. In short, it runs like this: as §3
Assay [31] addresses Alpha-1B adrenergic receptor (Homo sapiens) (UniProt P35368). The assay can be described thus: Agonist activity at ADRA1B receptor (unknown origin). The format is functional. The method, boiled down:
as §3

Assay [32] addresses G-protein coupled receptor 15 (Homo sapiens) (UniProt P49685). Nature of the assay: Agonist activity at GPR15 receptor (unknown origin). The format is functional. The method, boiled down:
as §3

For assay [33], the target named is 5-hydroxytryptamine receptor 2A (Homo sapiens) (UniProt P28223). Nature of the assay: Agonist activity at HTR2 receptor (unknown origin). The format is functional. In short, it runs like this: as §3
5-hydroxytryptamine receptor 2A (Homo sapiens), sequence (P28223 whole entry): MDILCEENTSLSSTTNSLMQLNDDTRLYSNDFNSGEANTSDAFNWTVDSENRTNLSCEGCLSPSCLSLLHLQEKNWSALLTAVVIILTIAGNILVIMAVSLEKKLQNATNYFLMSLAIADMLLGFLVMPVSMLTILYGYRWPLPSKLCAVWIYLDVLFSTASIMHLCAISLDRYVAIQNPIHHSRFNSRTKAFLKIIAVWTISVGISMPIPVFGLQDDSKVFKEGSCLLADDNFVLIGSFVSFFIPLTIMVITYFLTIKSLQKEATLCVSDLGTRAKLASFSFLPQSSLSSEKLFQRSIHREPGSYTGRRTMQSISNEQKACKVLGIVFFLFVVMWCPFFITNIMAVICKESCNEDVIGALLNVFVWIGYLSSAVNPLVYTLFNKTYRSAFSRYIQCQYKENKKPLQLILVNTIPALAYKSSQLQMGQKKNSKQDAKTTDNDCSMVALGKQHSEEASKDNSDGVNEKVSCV
The target of assay [34] is Alpha-2C adrenergic receptor (Homo sapiens) (UniProt P18825). The assay can be described thus: Agonist activity at ADRA2C receptor (unknown origin). The method, boiled down:
as §3

Assay [35] addresses Beta-3 adrenergic receptor (Homo sapiens) (UniProt P13945). Nature of the assay: Agonist activity at ADRB3 receptor (unknown origin). The format is functional. In short, it runs like this:
as §3

As usually defined, the Ki is a measure of affinity in units of concentration, obtained from inhibition or displacement. Read a low Ki as tighter binding.

Activity calls are given as the source filed them. No cut-off for these calls is given here.

Delta-type opioid receptor, sequence (P41143 whole entry): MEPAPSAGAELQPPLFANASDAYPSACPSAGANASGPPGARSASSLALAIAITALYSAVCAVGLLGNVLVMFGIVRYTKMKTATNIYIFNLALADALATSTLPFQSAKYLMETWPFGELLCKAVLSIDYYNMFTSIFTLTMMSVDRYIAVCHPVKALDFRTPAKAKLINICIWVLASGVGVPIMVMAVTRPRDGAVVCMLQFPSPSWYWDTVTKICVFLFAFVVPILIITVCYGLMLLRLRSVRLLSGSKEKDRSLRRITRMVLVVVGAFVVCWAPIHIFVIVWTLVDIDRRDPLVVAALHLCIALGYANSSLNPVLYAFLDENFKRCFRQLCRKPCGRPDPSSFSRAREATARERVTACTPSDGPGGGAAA
Proteinase-activated receptor 2 (Homo sapiens), sequence (P55085 whole entry): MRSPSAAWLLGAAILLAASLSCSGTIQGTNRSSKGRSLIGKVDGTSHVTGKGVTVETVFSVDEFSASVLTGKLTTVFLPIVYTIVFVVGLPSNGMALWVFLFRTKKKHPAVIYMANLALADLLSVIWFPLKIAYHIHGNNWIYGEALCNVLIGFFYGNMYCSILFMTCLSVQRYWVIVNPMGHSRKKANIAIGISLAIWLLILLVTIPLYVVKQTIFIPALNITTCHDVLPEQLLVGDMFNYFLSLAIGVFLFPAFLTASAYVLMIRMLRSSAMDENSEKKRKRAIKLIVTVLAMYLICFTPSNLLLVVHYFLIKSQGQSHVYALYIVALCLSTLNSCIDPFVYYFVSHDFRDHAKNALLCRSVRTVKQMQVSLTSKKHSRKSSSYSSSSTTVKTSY
Glucagon-like peptide 1 receptor (Homo sapiens), sequence (P43220 whole entry): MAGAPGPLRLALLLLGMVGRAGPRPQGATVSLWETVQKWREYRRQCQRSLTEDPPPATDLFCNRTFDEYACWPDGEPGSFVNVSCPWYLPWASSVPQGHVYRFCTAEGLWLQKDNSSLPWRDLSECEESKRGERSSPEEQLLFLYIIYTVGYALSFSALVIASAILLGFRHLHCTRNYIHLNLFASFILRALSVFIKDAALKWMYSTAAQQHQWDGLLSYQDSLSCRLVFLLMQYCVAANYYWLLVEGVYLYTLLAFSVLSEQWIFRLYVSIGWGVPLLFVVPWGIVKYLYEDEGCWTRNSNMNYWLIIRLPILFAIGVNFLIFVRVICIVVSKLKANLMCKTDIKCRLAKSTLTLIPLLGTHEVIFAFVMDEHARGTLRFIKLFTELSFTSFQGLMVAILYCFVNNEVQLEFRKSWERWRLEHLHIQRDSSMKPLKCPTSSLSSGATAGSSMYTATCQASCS
Alpha-1A adrenergic receptor (Homo sapiens), sequence (P35348 whole entry): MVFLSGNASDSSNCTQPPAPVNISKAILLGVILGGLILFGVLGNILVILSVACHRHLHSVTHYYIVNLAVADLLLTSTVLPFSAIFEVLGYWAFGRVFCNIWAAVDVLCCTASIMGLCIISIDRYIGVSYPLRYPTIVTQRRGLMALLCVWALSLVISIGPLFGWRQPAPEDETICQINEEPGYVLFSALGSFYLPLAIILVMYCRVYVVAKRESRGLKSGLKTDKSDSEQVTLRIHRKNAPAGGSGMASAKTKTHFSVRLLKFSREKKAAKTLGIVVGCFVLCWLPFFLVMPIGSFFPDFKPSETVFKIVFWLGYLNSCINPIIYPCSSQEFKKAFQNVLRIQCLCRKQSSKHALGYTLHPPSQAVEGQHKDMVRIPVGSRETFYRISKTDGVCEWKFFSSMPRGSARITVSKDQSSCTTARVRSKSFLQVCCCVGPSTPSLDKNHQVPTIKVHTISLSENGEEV
Cannabinoid receptor 2 (Homo sapiens), sequence (P34972 whole entry): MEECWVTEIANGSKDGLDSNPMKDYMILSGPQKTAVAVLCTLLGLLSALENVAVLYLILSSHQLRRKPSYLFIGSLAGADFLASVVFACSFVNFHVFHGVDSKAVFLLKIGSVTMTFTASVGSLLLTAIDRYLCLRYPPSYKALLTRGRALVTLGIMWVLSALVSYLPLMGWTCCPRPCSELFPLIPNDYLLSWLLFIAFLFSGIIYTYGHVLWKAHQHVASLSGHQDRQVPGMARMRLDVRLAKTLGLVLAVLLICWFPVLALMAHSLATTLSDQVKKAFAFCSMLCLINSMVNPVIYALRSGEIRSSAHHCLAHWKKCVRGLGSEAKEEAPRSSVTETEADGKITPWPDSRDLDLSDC
Alpha-2C adrenergic receptor (Homo sapiens), sequence (P18825 whole entry): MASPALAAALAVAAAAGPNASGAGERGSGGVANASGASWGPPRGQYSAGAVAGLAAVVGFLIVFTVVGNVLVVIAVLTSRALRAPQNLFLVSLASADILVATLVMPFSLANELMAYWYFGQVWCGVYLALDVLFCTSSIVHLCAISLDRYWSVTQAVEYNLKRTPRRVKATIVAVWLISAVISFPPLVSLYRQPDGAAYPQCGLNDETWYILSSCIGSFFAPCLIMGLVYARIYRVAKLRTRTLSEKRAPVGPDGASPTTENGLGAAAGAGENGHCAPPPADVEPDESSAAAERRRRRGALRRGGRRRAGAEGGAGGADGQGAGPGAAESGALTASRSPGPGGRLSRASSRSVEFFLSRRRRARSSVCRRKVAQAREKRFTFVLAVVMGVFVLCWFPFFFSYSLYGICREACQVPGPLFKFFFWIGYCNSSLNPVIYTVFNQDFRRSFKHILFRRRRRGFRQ
Melanin-concentrating hormone receptor 2 (Homo sapiens), sequence (Q969V1 whole entry): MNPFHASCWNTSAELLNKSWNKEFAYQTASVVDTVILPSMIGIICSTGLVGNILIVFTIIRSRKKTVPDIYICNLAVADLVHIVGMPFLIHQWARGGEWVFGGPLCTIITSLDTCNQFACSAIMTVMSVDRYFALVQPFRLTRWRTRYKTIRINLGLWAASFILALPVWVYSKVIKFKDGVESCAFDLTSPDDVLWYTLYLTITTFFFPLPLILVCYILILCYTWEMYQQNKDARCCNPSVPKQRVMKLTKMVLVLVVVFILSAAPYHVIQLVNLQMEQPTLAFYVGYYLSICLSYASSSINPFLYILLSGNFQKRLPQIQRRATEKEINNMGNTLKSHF

In the case of `CN1CCC2(c3cccc(O)c3)Cc3nc4ccccc4cc3CC2C1` (racemic), the EC50 was 740 nM in assay [1] (read-out: EC50); 646 nM in [1] (read-out: pEC50 (converted)); 324 nM at Mu-type opioid receptor; 13.1 nM in [8]; 1820 nM in assay [9] (read-out: pEC50 (converted)); 88700 nM in assay [10]. The Activity in assay [2] and in assay [12] was 70% throughout. For the same molecule, the result in [3], in [5] and in [7] was inactive. The result in assay [4], in assay [6] and in [11] was Active. Moreover, the Ki on Mu-type opioid receptor came to 239 nM; in assay [8], 2.94 nM; in assay [10], 22000 nM.
As to `CN(C)[C@H]1CCN(c2cc(-c3ccccc3)nc3ccnn23)C1` [(S)-ZINC-3573], the outcome in [13], in assay [14], in assay [15], in assay [16], in assay [17] and in assay [18] was inactive. Besides, the outcome in assay [19], in assay [20], in assay [21], in assay [22], in assay [23] and in assay [24] was inactive. The result in assay [25], in [27], in assay [29], in [30], in assay [31] and in assay [32] was inactive. For the same molecule, the outcome in assay [33], in [34] and in assay [35] was inactive. Besides, the outcome in assay [26] and in assay [28] was Active. For the same molecule, in assay [9] (read-out: EC50), the EC50 is over 100000 nM.
